# ARNT TACC3 PPI: disrupts binding between human ARNT and TACC3; AlphaScreen His-ARNT PAS-B/GST-TACC3 binding, luminescence; TACC3 fragment carries E629A point mutation; 0.66% of 390,000 active; AID 623870; inhibition, % at 9.99 µM;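 active means mean inhibition of replicates at least 50% and at least half of replicates each reaching 50%; inconclusive means half or more replicates reach 50% but mean below 50%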;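 further: 0% = complete ARNT plus TACC3 wells and 100% = ARNT alone without TACC3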
# miR122 inh: blocks miR-122 activity in Huh7 sensor cells; AID 602342; 0.3% of 340,000 active; activation (reporter increase), % at 12.5 µM; Huh7 miR-122 Renilla luciferase sensor, 48 h; neutral wells = 0, positive control = 100;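 active means mean replicate activation score at least 90 and every replicate individually at or above 90; inconclusive means only one of the two criteria met; inactive means neither criterion met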;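 further: higher luciferase means less miR-122 activity so hits act as miR-122 inhibitors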
# PGC1a acetyl inh: modulators of PGC1a acetylation; inhibition, % at 15.6 µM; U2OS PGC1a acetylation, AlphaScreen anti-acetyl-lysine; with virally co-expressed GCN5 acetyltransferase; AID 651687; 0.17% of 350,000 active;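 active means every replicate shows inhibition of at least 40%; inconclusive means mean inhibition at least 40% but some replicate below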;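 further: 0% = neutral control wells and 100% = positive control wells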
# CAL PDZ FP-1: inhibitors of human CAL PDZ peptide binding. Q9HD26. purified CAL PDZ, TMR-peptide fluorescence polarization, 1 h. inhibition, % at 20 µM. 0.02% of 330,000 active;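 active means highest replicate inhibition of at least 40%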;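 further: plate controls were DMSO neutral control wells for no effect and unlabeled competitor peptide control wells for full effect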
#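 Assay system – tagged CAL PDZ protein CerCALP, purified · Timing – 1 h at RT · Compound – single point, 20 µM · Measured by – fluorescence polarization from S- and P-plane intensities, G-factor corrected · Evaluation – inhibition from polarization loss · Probe or stimulus – TMR reporter peptide T*-PRC34 · Buffer or medium – pH 7.4 phosphate-saline buffer, reducing agent, detergent, IgG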
# F508del corr: correctors of CFTR F508del function in bronchial epithelial cells | CFBE cells, YFP halide quenching; stimulated with forskolin plus potentiator P3; % fluorescence drop versus neutral controls | activity (quench increase), % at 7.58 µM | 0.36% of 350,000 active;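 active means mean added fluorescence quench of at least 8% versus neutral control, with both replicates also reaching 8%; inconclusive means only one of the mean or replicate conditions met; inactive means mean below 8% and not both replicates reaching 8%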;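 further: cells transiently co-express mutant CFTR-F508del with the halide-sensitive YFP; corrector assay measuring rescue of mutant channel to the surface after 24 h compound exposure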
# CAL PDZ FP-2: inhibitors of human CAL PDZ peptide binding. Q9HD26. purified CAL PDZ, TMR-peptide fluorescence polarization, 1 h. inhibition, % at 24.9 µM. 0.92% of 300,000 active;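 active means mean inhibition of at least 30% with at least half of replicates also reaching 30%; inconclusive means no clear call, values can overlap the other calls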;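 further: 0% = DMSO neutral control and 100% = excess unlabeled competitor peptide PRC23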
# An asterisk follows results filed as active; ? = inconclusive; . = no result given; [ ] = remark or other dose. In the library only some 1.7% were active in any assay of this set; here they are far more common.
SMILES,ARNT TACC3 PPI,miR122 inh,PGC1a acetyl inh,CAL PDZ FP-1,F508del corr,CAL PDZ FP-2
C/C=C/c1cnc2c(c1)C(=O)N([C@H](C)CO)C[C@H](C)[C@H](CN(C)S(=O)(=O)c1cn(C)cn1)O2,-2,-7[16.7 µM],15,.,-4,.
Cc1ccccc1NC(=O)C(=O)NNC(=O)COc1ccc2ccccc2c1,-2,0,.,-1,-1,39*
C[C@@H]1CN([C@H](C)CO)C(=O)c2cccc(NS(=O)(=O)c3cccs3)c2O[C@H]1CN(C)Cc1ccc(C(F)(F)F)cc1,10,264*[16.7 µM],27,.,1,.
Cc1ccc(S(=O)(=O)Nc2ccc3c(c2)C(=O)N([C@@H](C)CO)C[C@@H](C)[C@H](CN(C)C(=O)CCC(F)(F)F)OCCCC[C@H](C)O3)cc1,-5,4[16.7 µM],-6,.,-1,.
O=C(Cc1ccccn1)NCC[C@H]1CC[C@@H](NC(=O)Nc2ccc(F)cc2)[C@@H](CO)O1,7,.,1,.,1,.
Cc1c(N2C(=O)c3ccc(Br)cc3C2=O)c(=O)n(-c2ccccc2)n1C,-3,-17,38,-1,.,36*
CC(C)C1CC(=O)NC(SCC(=O)Nc2ccc(Br)cc2)=C1C#N (stereo unspecified),-4,12,12,0,.,57*
CCC(=O)NC(=S)NNC(=O)c1ccc(O)cc1,75*,5,-5,-1,-2,.
C[C@H](NC(=O)c1ccccc1)C(=O)Nc1nc(-c2ccccn2)cs1,64*,.,-1,-3,2,-2
COc1cccc(-c2cn(CC[C@H]3CC[C@H](NS(=O)(=O)Cc4ccccc4)[C@@H](CO)O3)nn2)c1,3,3[16.7 µM],-3,.,2,.
COc1ccc(C(=O)Nc2ccccc2C(=O)Nc2ccccc2)cc1,.,-3,-8,.,8.8*,.
CCCN(C)C[C@@H]1Oc2cc(C#CCC3CCCC3)ccc2S(=O)(=O)N([C@@H](C)CO)C[C@@H]1C,.,-8[16.7 µM],-9,.,-2,.
Cc1noc(C)c1NC(=O)N(C)C[C@H]1Oc2cc(C#CCC3CCCC3)ccc2S(=O)(=O)N([C@@H](C)CO)C[C@@H]1C,4,19[16.7 µM],-8,.,10*,.
CC(=O)c1ccc(OCc2cc(C(=O)NCC3CCCCO3)no2)cc1 (stereo unspecified),-7,.,.,-1,-1,-3
Cc1cnc(NC(=O)c2nn(C)cc2[N+](=O)[O-])s1,.,-4,-131,0,-8,-5
COc1ccc(NC(=O)N[C@H]2CC[C@H](CCn3cc(-c4ccccn4)nn3)O[C@H]2CO)cc1,41,-4[16.7 µM],7,.,-1,.
CC(C)C(NC(=O)c1ccccc1Br)c1ccccc1 (stereo unspecified),-5,.,.,-2,-5,-4
CCc1nnc(N/N=C/c2ccccc2Cl)n1N,-3,7,72*,0,.,0
COc1ccc(OCC(=O)Nc2c(C(=O)N3CCN(C)CC3)oc3ccccc23)cc1,-2,6,2,-2,-1,-7
C[C@H](CO)N1C[C@H](C)[C@H](CN(C)Cc2ccc(C(=O)Nc3ccccc3N)cc2)Oc2ccc(NC(=O)Nc3ccc(F)cc3)cc2CC1=O,.,267*[16.7 µM],-12,.,-3,.
O=C(C[C@H]1CC[C@H]2[C@@H](COC[C@H](O)CN2Cc2cocn2)O1)NCc1cccc(F)c1,-5,-5[16.7 µM],-7,.,0,.
CC(=O)N(C)C[C@@H]1Oc2cc(C#CC(C)(C)O)ccc2S(=O)(=O)N([C@H](C)CO)C[C@@H]1C,-6,4[16.7 µM],11,.,-1,.
COc1ccccc1N(CC(=O)Nc1cc(S(=O)(=O)N(C)C)ccc1C)S(=O)(=O)c1cccs1,-2,10,.,7,0,68*
c1ccn2cc(-c3ccc4c(c3)OCCO4)nc2c1,4,.,5,-2,-5,.
CO[C@@H]1CN(C)C(=O)c2cc(NS(=O)(=O)CC(F)(F)F)ccc2OC[C@H](C)N(CC2CCCCC2)C[C@@H]1C,.,.,4,.,-5,.

# Compound activity (PubChem BioAssay)
